In the library only some 2.9% were active in any assay of this set; here they are far more common.
ABHD4 inh: ABHD4 (mouse) inhibition, primary FP screen; inhibition, % at 8.92 µM; 0.54% of 370,000 active; purified mABHD4, FP-Rh probe fluorescence polarization; AID 720543;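 active means inhibition exceeding the mean over every tested compound plus 3 SD, cut at about 30% in these data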;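 further: 0% = plate median of compound wells and 100% = S159A mutant with DMSO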
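Assay system: mABHD4 protein; medium: HEPES pH 7.0, NaCl, Pluronic buffer; dosing: 8.92 µM, single dose; schedule: 45 min + 60 min at 25 °C; signal: FP readout, ex 525 nm / em 598 nm; read-out: normalized percent inhibition of probe labeling; repeats: single replicate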
PRMT1 inh: blocks human protein arginine methyltransferase 1; Q99873; 1.3% of 370,000 active; inhibition, % at 2.79 µM; AID 652257; recombinant PRMT1, activity-based probe fluorescence polarization;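 active means inhibition above about 21% made by adding two undisclosed values, limit read from the data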
SIAE inh: inhibitors of human sialic acid acetylesterase SIAE | Q9HAT2 | SIAE FP-Rh probe binding, fluorescence polarization | inhibition, % at 9.66 µM | 0.69% of 370,000 active | AID 1053197;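 active means inhibition above a cutoff: mean of compounds within the control limits plus 3 SD of those, cut at about 17% in these data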;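 further: 0% = plate median of compound wells and 100% = probe without SIAE protein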
TCR-CD3 inh: human TCR-CD3 binding inhibition; 0.37% of 360,000 active; inhibition, % at 9.4 µM; TAMRA-labeled TCR probe fluorescence, biochemical; in the data active means inhibition above about 19%;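 further: recombinant mutant TCR 2C K166C tagged with TAMRA read by polarization; 0% = receptor in buffer alone and 100% = receptor with positive control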
HTRA1 inh: HTRA1 (human) protease inhibition. recombinant HTRA1, FP-rhodamine activity-based probe, fluorescence polarization. 0.5% of 340,000 active. inhibition, % at 5.96 µM; in the data active means inhibition above about 36%;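 further: 0% = enzyme with DMSO and 100% = wells lacking enzyme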
PAD4 FP inh: inhibitors of human PAD4; recombinant PAD4, RCA probe fluorescence polarization; Q9UM07; 0.41% of 330,000 active; inhibition, % at 6.36 µM; AID 485272;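 active means percent inhibition above a cutoff equal to the mean of all tested compounds plus 3 SD, cut at about 15% in these data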;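 further: 0% = PAD4 with RCA probe and DMSO and 100% = probe without PAD4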
* = called active by the depositor.

CCc1ccc(NC(=O)CSc2nccn(-c3ccc4c(c3)OCCO4)c2=O)cc1 was read as ABHD4 inh -2.2, PRMT1 inh 22.0*, SIAE inh -2.6, TCR-CD3 inh -4.8 and HTRA1 inh -4.9.
`COc1cc(/C=N/Nc2nc3c(c(=O)n(C)c(=O)n3C)n2Cc2ccccc2)ccc1OC(=O)c1ccco1` gave ABHD4 inh 0.0, PRMT1 inh 4.2, SIAE inh 21.1*, TCR-CD3 inh -5.1, HTRA1 inh -1.5 and PAD4 FP inh -0.1.
`Cc1ccc(NC2=CC(=O)C(=O)c3ccccc32)c(C)c1` gave ABHD4 inh 6.7, PRMT1 inh -1.2, SIAE inh 1.7, TCR-CD3 inh -5.4, HTRA1 inh 14.9 and PAD4 FP inh -12.3.
Screening CCCCCNC(=O)C(c1cc2ccccc2o1)n1c(=O)c(-c2ccco2)nc2ccccc21 (stereo not given) returned ABHD4 inh -22.1, PRMT1 inh 17.0, SIAE inh -10.9 and TCR-CD3 inh 3.0.
Screening Cn1c(N)c(C#N)c2c(c1=S)CSC(C)(C)C2 returned ABHD4 inh 5.8, PRMT1 inh 11.3, SIAE inh 6.9, TCR-CD3 inh 0.5, HTRA1 inh 2.3 and PAD4 FP inh 4.1.
For C=CCOC(=O)c1cc(-c2ccc(/C=C3\C(=O)NC(=O)C(C#N)=C3C)o2)ccc1Cl the results were ABHD4 inh 12.2, PRMT1 inh 24.7*, SIAE inh 4.9, TCR-CD3 inh -1.4 and HTRA1 inh -23.1.
For O=C(NCc1ccco1)c1nc2nc(-c3cccs3)cc(C(F)(F)F)n2n1 the results were ABHD4 inh -7.8, PRMT1 inh 23.1*, SIAE inh -1.9, TCR-CD3 inh -1.3, HTRA1 inh -10.9 and PAD4 FP inh -5.1.
COc1cc(CNn2cn[nH]c2=S)cc(Br)c1OCc1ccccc1F was read as ABHD4 inh -13.8, PRMT1 inh 23.7*, SIAE inh -0.7, TCR-CD3 inh -5.1, HTRA1 inh -12.5 and PAD4 FP inh 0.4.
`CC(=O)Nc1ccc(C(=S)NCCCO)cc1` gave ABHD4 inh -6.7, PRMT1 inh 22.0*, SIAE inh -4.1, TCR-CD3 inh -6.1, HTRA1 inh -6.7 and PAD4 FP inh -2.4.
`Cc1csc(NC(=O)c2ccc(COc3ccccc3F)o2)n1` gave ABHD4 inh 2.3, PRMT1 inh 3.8 and SIAE inh -2.0.
Screening Cc1ccc2c(c1)C(=O)CCN2 returned ABHD4 inh 3.0, PRMT1 inh -0.1, SIAE inh 8.1, TCR-CD3 inh -5.0, HTRA1 inh 3.6 and PAD4 FP inh -0.7.
For C=CCN(C)CC#Cc1ccc(OC)cc1 the results were ABHD4 inh 0.2, PRMT1 inh -1.6 and SIAE inh 1.4.
`CCN(CC(=O)Nc1ccc(C(C)=O)cc1)CC(=O)Nc1ccc2c(c1)OCCO2` gave ABHD4 inh 13.7, PRMT1 inh -2.3, SIAE inh 6.5, TCR-CD3 inh -1.5, HTRA1 inh -4.0 and PAD4 FP inh -0.4.
Screening CCOc1ccccc1-n1c(=S)sc2c(=O)n(-c3ccc(C)cc3)c(=S)[nH]c21 returned ABHD4 inh 8.3, PRMT1 inh 73.0*, SIAE inh 5.6, TCR-CD3 inh -0.4, HTRA1 inh -1.9 and PAD4 FP inh -4.4.
Screening COP(=O)(OC)c1ccc(NCc2cc(O)ccc2O)cc1 returned ABHD4 inh 22.7, PRMT1 inh 21.5*, SIAE inh -2.3, TCR-CD3 inh 5.5 and HTRA1 inh 12.6.
Screening N#C/C(=C\c1cccnc1)C(=O)Nc1ccccc1 returned ABHD4 inh -4.3, PRMT1 inh 3.5, SIAE inh 2.5, TCR-CD3 inh 3.9, HTRA1 inh -0.3 and PAD4 FP inh 1.3.
For CCc1nnc(NC(=O)CSc2sc3c(O)cc(=O)[nH]c3c2C#N)s1 the results were ABHD4 inh -6.1, PRMT1 inh 41.6*, SIAE inh -22.4, TCR-CD3 inh 4.2, HTRA1 inh -10.6 and PAD4 FP inh -10.8.
COc1cccc(CCc2nnc(N)s2)c1 was read as ABHD4 inh -4.1, PRMT1 inh 22.6*, SIAE inh -0.2, TCR-CD3 inh -3.1, HTRA1 inh 0.9 and PAD4 FP inh 2.8.
`Oc1ccc(/C=N/NC(=S)Nc2cccnc2)cc1O` gave ABHD4 inh 26.0, PRMT1 inh 4.3, SIAE inh 6.8, TCR-CD3 inh 24.2*, HTRA1 inh 14.6 and PAD4 FP inh 3.9.

Compound activity deposited in PubChem BioAssay by The Scripps Research Institute Molecular Screening Center.
